Results on 19 molecules are retold here after ChEMBL document CHEMBL1146666, “N-[1-Aryl-2-(1-imidazolo)ethyl]-guanidine derivatives as potent inhibitors of the bovine mitochondrial F1F0 ATP hydrolase” (Bioorg Med Chem Lett, 2004).

The target in assay [1] is T1, Mitochondrial complex V; ATP synthase (Bos taurus, UniProt P00829+P05630+P05631+P05632). Put plainly: Inhibitory activity against bovine mitochondrial F1F0 ATP hydrolase. It counts as protein-complex assay.
The target in assay [2] is T1, Mitochondrial complex V; ATP synthase. The experiment in a line: Inhibitory activity against bovine mitochondrial F1F0-ATP synthase. The class given is protein-complex assay. A digest of the protocol:
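Synthase direction read as the rise in A340 in a hexokinase:glucose-6-phosphate dehydrogenase coupled assay.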

A value given as a limit tells only on which side of the number the result lay.

T1 sequence (P05632 whole entry): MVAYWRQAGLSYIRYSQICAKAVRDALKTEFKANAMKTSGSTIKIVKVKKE
T1 sequence (P00829 whole entry): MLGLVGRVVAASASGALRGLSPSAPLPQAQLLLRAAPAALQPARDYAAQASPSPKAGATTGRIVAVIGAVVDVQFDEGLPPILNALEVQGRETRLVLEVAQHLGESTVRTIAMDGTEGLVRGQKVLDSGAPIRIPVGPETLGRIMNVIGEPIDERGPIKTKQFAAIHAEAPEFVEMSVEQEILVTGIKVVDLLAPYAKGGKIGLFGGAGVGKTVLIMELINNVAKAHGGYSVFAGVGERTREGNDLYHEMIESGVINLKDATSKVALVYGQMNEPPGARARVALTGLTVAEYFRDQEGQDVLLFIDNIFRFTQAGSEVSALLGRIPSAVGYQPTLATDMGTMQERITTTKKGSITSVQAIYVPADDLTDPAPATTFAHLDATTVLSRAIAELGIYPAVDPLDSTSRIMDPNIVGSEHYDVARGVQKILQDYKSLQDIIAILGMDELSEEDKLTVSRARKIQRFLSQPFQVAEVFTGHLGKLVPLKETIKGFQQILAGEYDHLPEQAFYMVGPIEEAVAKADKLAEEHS
T1 sequence (P05631 whole entry): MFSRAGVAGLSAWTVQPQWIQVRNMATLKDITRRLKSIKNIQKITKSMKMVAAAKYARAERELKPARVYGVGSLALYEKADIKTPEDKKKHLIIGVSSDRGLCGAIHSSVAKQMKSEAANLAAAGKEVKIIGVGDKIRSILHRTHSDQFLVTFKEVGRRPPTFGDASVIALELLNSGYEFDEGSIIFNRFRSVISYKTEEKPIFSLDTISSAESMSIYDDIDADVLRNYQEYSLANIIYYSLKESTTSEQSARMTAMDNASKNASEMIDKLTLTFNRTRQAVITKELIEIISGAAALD
T1 sequence (P05630 whole entry): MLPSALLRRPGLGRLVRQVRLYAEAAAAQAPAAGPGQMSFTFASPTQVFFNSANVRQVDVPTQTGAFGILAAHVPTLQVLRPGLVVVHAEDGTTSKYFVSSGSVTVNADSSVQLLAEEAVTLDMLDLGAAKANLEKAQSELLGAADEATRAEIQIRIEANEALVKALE

The IC50 is the concentration at which inhibition is half-maximal. Low values mean greater potency in that assay, high ones weaker potency in that assay. In the case of `Cc1ccc(C(Cn2ccnc2)OC(=S)Nc2ccc(Cl)cc2)c(C)c1` (configuration not stated), the IC50 in assay [1] was 31.4 µM; in assay [2], > 100 µM.
The corresponding values for `S=C(Nc1ccc(Cl)cc1Cl)OC(Cn1ccnc1)c1ccc(Cl)cc1Cl` (configuration not stated) are 0.03 µM and > 100 µM.
The corresponding values for `N#CN/C(=N\C(Cn1ccnc1)c1ccc(Cl)cc1Cl)Nc1cccc(Cl)c1Cl` (configuration not stated) are 2.49 µM and > 100 µM.
The corresponding values for `O=C(Nc1ccc(Cl)cc1Cl)OC(Cn1ccnc1)c1ccc(Cl)cc1Cl` (configuration not stated) are 6.77 µM and > 100 µM.
Consider `N#CN/C(=N/c1ccc(Cl)cc1Cl)NC(Cn1ccnc1)c1ccc(Cl)cc1Cl` (configuration not stated), for which the figures for the IC50 in assay [1] and in assay [2] were 0.6 µM and > 100 µM, respectively.
For the molecule `CCC(=O)C(Nc1ccc(Cl)cc1)NC(Cn1ccnc1)c1ccc(Cl)cc1Cl` (configuration not stated), the concentration for half-maximal inhibition (IC50) in assay [1] was 2.27 µM; in assay [2], > 100 µM.
For the molecule `Cc1ccc(NC(=S)OC(Cn2ccnc2)c2ccc(Cl)cc2Cl)c(C)c1` (configuration not stated), the IC50 in assay [1] is 0.23 µM; in assay [2], > 100 µM.
The corresponding values for `O=C(c1ccc(Cl)cc1)C(Nc1ccc(Cl)cc1)NC(Cn1ccnc1)c1ccc(Cl)cc1Cl` (configuration not stated) are 0.082 µM and > 100 µM.
The corresponding values for `N#CN/C(=N\C(Cn1ccnc1)c1cc(C(F)(F)F)ccc1C(F)(F)F)Nc1ccc(Cl)cc1Cl` (configuration not stated) are 0.71 µM and > 100 µM.
For the molecule `N#CN/C(=N/c1cccc(Cl)c1)NC(Cn1ccnc1)c1ccc(Cl)cc1Cl` (configuration not stated), the IC50 in assay [1] is 9.17 µM; in assay [2] it was > 100 µM.
On the same counts, the results for `Cc1ccc(NC(=S)OC(Cn2ccnc2)c2ccc(Cl)cc2Cl)cc1` (configuration not stated) are 0.66 µM and > 100 µM.
On the same counts, the results for `N#Cc1ccc(C(=O)C(Nc2ccc(Cl)cc2)NC(Cn2ccnc2)c2ccc(Cl)cc2Cl)cc1` (configuration not stated) are 0.28 µM and > 100 µM.
On the same counts, the results for `N#CN/C(=N\C(Cn1ccnc1)c1ccc(Cl)cc1Cl)Nc1ccc(Cl)cc1` (configuration not stated) are 8.8 µM and > 100 µM.
With `S=C(Nc1ccc(Cl)cc1Cl)NC(Cn1ccnc1)c1ccc(Cl)cc1Cl` (configuration not stated), the IC50 in assay [1] is 2.41 µM; in assay [2], > 100 µM.
On the same counts, the results for `S=C(Nc1ccccc1)OC(Cn1ccnc1)c1ccc(Cl)cc1Cl` (configuration not stated) are 3.6 µM and > 100 µM.
On the same counts, the results for `S=C(Nc1ccc(Cl)cc1)OC(Cn1ccnc1)c1ccc(Cl)cc1Cl` (configuration not stated) are 0.43 µM and > 100 µM.
With `N#CN=C(Nc1ccccc1Cl)NC(Cn1ccnc1)c1ccc(Cl)cc1Cl` (configuration not stated), the IC50 in assay [1] is 2.23 µM; in assay [2], > 100 µM.
The molecule `N#Cc1cccc(C(=O)C(Nc2ccc(Cl)cc2)NC(Cn2ccnc2)c2ccc(Cl)cc2Cl)c1` (stereo in doubt; 19a) displayed an IC50 in assay [1] of 0.033 µM.
Take `N#Cc1cccc(C(=O)C(Nc2ccc(Cl)cc2)NC(Cn2ccnc2)c2ccc(Cl)cc2Cl)c1` (stereo in doubt; form 1): the IC50 in assay [1] and in assay [2] was > 100 µM each time.
